ChEMBL document CHEMBL4033611, “Chlorinated Dehydrocurvularins and Alterperylenepoxide A from Alternaria sp. AST0039, a Fungal Endophyte of Astragalus lentiginosus” (J Nat Prod, 2017)
Calls of active or inactive are those of the source. The rule behind the calls is not given here. Peptide text beside a SMILES is read from it. * marks the point of attachment. Cbz = O=C(OCc1ccccc1)*

Tests used:
NCI-H460 = assay: Cytotoxicity against human NCI-H460 cells after 72 hrs by resazurin/AlamarBlue dye-based fluorescence assay; format: functional, cell-based; conditions: NCI-H460, 72 h
Summary of the method: (§1)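 Serial dilutions of compound or DMSO vehicle added to triplicate wells in RPMI-1640 with 10% FBS, 72 h at 37 °C. Resazurin (AlamarBlue) dye then added at 1:10 dilution, 4 h more at 37 °C, fluorescence read at Ex/Em 560/590. Mean fluorescence per well compared with DMSO-treated wells as relative viable cell number; doxorubicin positive control.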

Fibroblast [1] = assay: Induction of heat-shock response in mouse fibroblasts harboring reporter construct encoding enhanced green fluorescent protein at 5 uM after overnight incubation by fluorescence assay; format: functional, cell-based
Summary of the method: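 Stably transfected reporter fibroblasts (EGFP driven by a minimal consensus heat-shock element) were seeded at 20 000 cells/well and left to attach overnight. Serial 2-fold dilutions of compound were added in triplicate, with DMSO vehicle (≤0.1%) as the negative control. After overnight incubation the cells were rinsed and read in PBS at Ex 485/Em 525 nm. Mean fluorescence ± SD was expressed relative to DMSO.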

MDA-MB-231 = assay: Cytotoxicity against human MDA-MB-231 cells after 72 hrs by resazurin/AlamarBlue dye-based fluorescence assay; format: functional, cell-based; conditions: MDA-MB-231, 72 h; summary of the method: as §1
PC-3M = assay: Cytotoxicity against human PC3M cells after 72 hrs by resazurin/AlamarBlue dye-based fluorescence assay; format: functional, cell-based; summary of the method: as §1
MCF7 = assay: Cytotoxicity against human MCF7 cells after 72 hrs by resazurin/AlamarBlue dye-based fluorescence assay; format: functional, cell-based; conditions: MCF7, 72 h; summary of the method: as §1
SF-268 = assay: Cytotoxicity against human SF268 cells after 72 hrs by resazurin/AlamarBlue dye-based fluorescence assay; format: functional, cell-based; conditions: SF-268, 72 h; summary of the method: as §1
[2] = biological target: Transitional endoplasmic reticulum ATPase (Homo sapiens) (UniProt P55072); assay: Inhibition of p97 in human MDA-MB-231 cells assessed as UPR activation by measuring increase in CHOP protein levels up to 20 uM after 8 hrs by Western blot analysis; format: cell-based
Chain of Transitional endoplasmic reticulum ATPase (Homo sapiens) (P55072 2-806 limits assumed): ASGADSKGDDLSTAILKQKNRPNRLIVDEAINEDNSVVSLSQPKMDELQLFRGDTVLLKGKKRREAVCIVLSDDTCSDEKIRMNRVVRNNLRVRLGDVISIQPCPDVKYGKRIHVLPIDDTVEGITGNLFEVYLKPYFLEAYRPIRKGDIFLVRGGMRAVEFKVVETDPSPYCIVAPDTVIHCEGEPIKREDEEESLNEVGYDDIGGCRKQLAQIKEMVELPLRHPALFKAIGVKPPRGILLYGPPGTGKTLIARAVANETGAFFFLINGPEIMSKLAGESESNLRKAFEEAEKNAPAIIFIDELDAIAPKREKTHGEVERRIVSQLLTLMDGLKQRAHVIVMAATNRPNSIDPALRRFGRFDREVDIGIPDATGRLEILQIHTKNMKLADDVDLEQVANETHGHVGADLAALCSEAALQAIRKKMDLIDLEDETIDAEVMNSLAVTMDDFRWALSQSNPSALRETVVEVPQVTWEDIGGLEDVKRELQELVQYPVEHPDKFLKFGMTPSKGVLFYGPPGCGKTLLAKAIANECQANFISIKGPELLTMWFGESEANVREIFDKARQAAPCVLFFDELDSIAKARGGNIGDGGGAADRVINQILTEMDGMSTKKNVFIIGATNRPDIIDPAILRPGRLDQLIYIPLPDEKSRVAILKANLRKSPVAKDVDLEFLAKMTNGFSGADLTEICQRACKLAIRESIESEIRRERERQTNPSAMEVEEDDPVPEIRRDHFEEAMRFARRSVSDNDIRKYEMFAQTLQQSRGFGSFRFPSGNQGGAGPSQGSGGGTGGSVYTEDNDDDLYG
Summary of the method: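 MDA-MB-231 cells were treated for 8 h in DMEM with 10% FBS, then harvested in SDS sample buffer, sonicated and cleared. Lysates were run on 4–20% SDS-PAGE and transferred to nitrocellulose. Blots were blocked in 5% milk and probed for CHOP, XBP1s and ATF4 (1:1000), with β-actin as loading control. Detection was by chemiluminescence. DMSO served as negative control, with CB-5083 (1.0 μM) and MG132 (5.0 μM) as comparators.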

Homo sapiens [3] = species on record: Homo sapiens; assay: Inhibition of proteasome in human MDA-MB-231 cells assessed as increase in CHOP protein levels at 5 uM after 8 hrs by Western blot analysis; format: cell-based
Summary of the method: (§2)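 Cells treated for 8 h in DMEM with 10% FBS, with DMSO negative control, CB-5083 (1.0 μM) positive control and MG132 (5.0 μM) comparator. Lysed by sonication in SDS sample buffer and run on 4–20% SDS-PAGE. Immunoblotted with anti-XBP1s, ATF4, CHOP (1:1000) and β-actin loading control, then HRP secondaries (1:3000) and chemiluminescence.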

Fibroblast [4] = assay: Induction of heat-shock response in mouse fibroblasts harboring reporter construct encoding enhanced green fluorescent protein at 1.25 to 5 uM after overnight incubation by fluorescence assay; format: functional, cell-based
Summary of the method: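 Reporter fibroblasts carry EGFP driven by a minimal consensus heat-shock element. Seeded at 20 000 cells/well and attached overnight. Serial 2-fold dilutions added in triplicate, with DMSO (≤0.1%) as negative control and monocillin I as positive control. Incubated overnight, rinsed with PBS, fluorescence read at 485/525 nm. Reported as mean ± SD of triplicates, also as a percentage of the DMSO control; three independent experiments.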

Homo sapiens [5] = species on record: Homo sapiens; assay: Inhibition of proteasome in human MDA-MB-231 cells assessed as UPR activation by measuring increase in ATF4 protein levels up to 20 uM after 8 hrs by Western blot analysis; format: cell-based; summary of the method: as §2
Homo sapiens [6] = species on record: Homo sapiens; assay: Inhibition of proteasome in human MDA-MB-231 cells assessed as increase in CHOP protein levels up to 20 uM after 8 hrs by Western blot analysis; format: cell-based; summary of the method: as §2
Homo sapiens [7] = species on record: Homo sapiens; assay: Inhibition of proteasome in human MDA-MB-231 cells assessed as increase in XBP1 protein levels up to 20 uM after 8 hrs by Western blot analysis; format: cell-based; summary of the method: as §2

Compound | IC50 (NCI-H460) | Activity (Fibroblast [1]) | IC50 (MDA-MB-231) | IC50 (PC-3M) | IC50 (SF-268) | also measured
C[C@H]1CCC/C=C/C(=O)c2c(cc(O)c(Cl)c2O)CC(=O)O1 | 1450 nM | Active | 2950 nM | 1710 nM | 1410 nM | IC50 (MCF7): 1990 nM
C[C@H]1CCC/C=C/C(=O)c2c(O)c(Cl)c(O)c(Cl)c2CC(=O)O1 | – | Active | – | – | – | inhibition [2]: Active
CC(C)C[C@@H](C=O)NC(=O)[C@H](CC(C)C)NC(=O)[C@H](CC(C)C)NC(=O)OCc1ccccc1 (Cbz-Leu-Leu-Leu-aldehyde) | – | – | – | – | – | inhibition (Homo sapiens [3]): Active
C[C@H]1CCC/C=C/C(=O)c2c(O)cc(O)cc2CC(=O)O1 [DEHYDROCURVULARIN] | 3570 nM | – | > 5000 nM | 4510 nM | 4730 nM | Activity (Fibroblast [4]): Active; inhibition (Homo sapiens [5]): Active; inhibition (Homo sapiens [6]): Active; inhibition (Homo sapiens [7]): Active
COc1cccc2c1C(=O)c1c(O)c3c(c(O)c1C2=O)C[C@@](O)(C(=O)CO)C[C@@H]3O[C@H]1C[C@H](N)[C@H](O)[C@H](C)O1 [DOXORUBICIN] | – | – | – | 240 nM | – | –
